In one data set the test system is Liver microsomes. The data set is described as follows: Intrinsic clearance in human liver microsomes assessed per mg of protein by liquid chromatography-mass spectrometry. The class given is ADME, Microsome. Put shortly: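 Compound is incubated with human liver microsomes and NADPH, and parent loss is followed by LC-MS. Concentration versus time is fitted to exponential decay to give the first-order depletion rate constant. In vitro CLint and predicted hepatic extraction ratio are calculated from that constant.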

Data set [1] can be described thus: Dissociation constant, pKa of the compound. It is filed as physicochemical.
A short description of data set [2]: Distribution coefficient, log D of the compound at pH 7.4. The settings on record: octanol/water. The class given is physicochemical.
The nature of data set [3]: Solubility of the compound at pH 2. It is filed as physicochemical. The settings on record: buffer.
The nature of data set [4]: Solubility of the compound at pH 6.5. The class given is physicochemical. The note with it: buffer.
A further data set deals with Leishmania donovani. Nature of the data set: Antiprotozoal activity against Leishmania donovani MHOM/ET/67/L82 amastigotes. The class given is functional, organism-based.
The next data set has as its system Plasmodium falciparum. The data set is described as follows: Antiplasmodial activity against Plasmodium falciparum 3D7 erythrocytic stage. It is filed as functional, organism-based.
Data set [5] has as its target T1, Trypanothione reductase (Trypanosoma cruzi, UniProt P28593). Nature of the data set: Inhibition of Trypanosoma cruzi X10/1 trypanothione reductase assessed as inhibition of thionitrobenzoate formation by microplate reader analysis. Put shortly: (§1)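 Recombinant T. cruzi TR (Silvio X10/1) coupled to DTNB-driven trypanothione regeneration. Enzyme (20 mU/ml), 12 μM T[S]2 and 200 μM DTNB in pH 7.5 HEPES/EDTA/BSA/Tween 20 buffer are preincubated ≥15 min at room temperature with compound. The reaction is started with 300 μM NADPH. Final conditions are 6 μM T[S]2, 100 μM DTNB and 150 μM NADPH. TNB absorbance at 410 nm is read for 12.5 min. Titrations are run in triplicate.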

For the next data set, the system named is Trypanosoma cruzi. The data set is described as follows: Antiprotozoal activity against Trypanosoma cruzi Tulahuen C2C4 amastigotes. It is filed as functional, organism-based.
In data set [6] the test system is Trypanosoma brucei rhodesiense. The data set is described as follows: Antitrypanosomal activity against Trypanosoma brucei rhodesiense STIB900 bloodstream forms. The class given is functional, organism-based.
Data set [7] is described as follows: Cytotoxicity against rat L6 cells. It is filed as cell-based.
For data set [8], the target named is T1, Trypanothione reductase. The data set is described as follows: Inhibition of Trypanosoma cruzi trypanothione reductase assessed as inhibition of thionitrobenzoate formation by microplate reader analysis. Put shortly: as §1
Data set [9] in a line: Cytotoxicity against human HT-29 cells. The class given is cell-based.
Data set [10] addresses Glutathione reductase (Homo sapiens). Nature of the data set: Inhibition of human glutathione reductase.

Several values for one entry are separate records, joined by “and”; a condition that tells them apart may be missing. Equal entries are not always repeated.

T1 sequence (P28593 whole entry): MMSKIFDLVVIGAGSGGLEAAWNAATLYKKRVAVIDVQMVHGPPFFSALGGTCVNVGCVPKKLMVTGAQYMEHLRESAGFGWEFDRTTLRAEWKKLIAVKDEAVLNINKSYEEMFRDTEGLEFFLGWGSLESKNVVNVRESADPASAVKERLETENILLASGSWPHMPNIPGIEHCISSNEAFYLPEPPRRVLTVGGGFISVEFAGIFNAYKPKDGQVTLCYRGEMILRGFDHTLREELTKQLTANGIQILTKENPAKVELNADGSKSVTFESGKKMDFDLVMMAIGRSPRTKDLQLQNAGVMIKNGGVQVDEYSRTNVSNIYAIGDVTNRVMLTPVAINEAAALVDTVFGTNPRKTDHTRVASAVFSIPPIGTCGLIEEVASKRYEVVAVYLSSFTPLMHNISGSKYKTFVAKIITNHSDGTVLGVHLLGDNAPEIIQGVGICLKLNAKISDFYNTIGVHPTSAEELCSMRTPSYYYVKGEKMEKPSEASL

Broadly, the pKa is the negative logarithm of the acid dissociation constant. Read a low pKa as a stronger acid or weaker base. By logD is commonly meant the decadic logarithm of the distribution of all forms, ionised or not, between an organic phase and buffer at a given pH. In general, solubility refers to the dissolved amount per volume that the medium holds. On to `CCc1ccc2c(C)nc(NC3=NC(C)(C)C=C(C)N3)nc2c1`, for which the CL in the data set with Liver microsomes worked out at 90 µL/min/mg. The compound also had a pKa in data set [1] of 2.4. In data set [2], this compound yielded a logD of 0.7. Besides, the solubility in [3] and in data set [4] was over 100 µM throughout.
As a reminder, the IC50 is the concentration needed to halve the response being measured. What is called CC50 is the concentration at which the toxic effect on the cells reaches its halfway point. Low values mean greater toxicity to the cells, high ones lower toxicity to the cells. As for `CN1C2CCC1CC(=NOC(c1ccccc1)c1ccc(Cl)cc1)C2` (configuration not stated), the 50% inhibitory concentration (IC50) with Leishmania donovani was over 30 µM; in the data set with Plasmodium falciparum, 8 µM; at Trypanothione reductase [5] it was 33 µM; in the data set on Trypanosoma cruzi, 0.1 µM; in [6], 3 µM. In addition, it took 35 µM to reach half-maximal cytotoxicity in [7] (CC50). Also, in the data set on Liver microsomes, the CL is 31 µL/min/mg. In addition, the pKa in data set [1] amounted to 8.34. In data set [2], the logD was 2.9. Besides, the solubility in data set [3] and in data set [4] was over 100 µM in each case.
Consider `CSc1nncc(-c2ccccc2)n1`, for which the concentration for half-maximal inhibition (IC50) at Trypanothione reductase [5] is over 100 µM.
For `S=C(Nc1ccccc1)NC1CCN(Cc2ccccc2)CC1`, the half-maximal inhibitory concentration (IC50) on Trypanothione reductase [8] stood at 33 µM.
Regarding `S=C(Nc1cccnc1)NC1CCN(Cc2ccccc2)CC1`, the IC50 with Leishmania donovani is over 30 µM; at Trypanothione reductase [8], 1 µM and 3 µM; in the data set with Plasmodium falciparum, 8.6 µM; at Trypanothione reductase [5] it was 2 µM; in the data set on Trypanosoma cruzi, over 30 µM; in data set [6], 15 µM. The same compound displayed a CC50 in data set [7] of 90 µM.
For `CN1/C(=C/C=C2\C=Nc3ccccc32)C=Cc2ccccc21`, the half-inhibitory concentration (IC50) in the data set with Leishmania donovani stood at 3 µM; in the data set on Plasmodium falciparum, 0.2 µM; on Trypanothione reductase [5], 23 µM; in the data set on Trypanosoma cruzi it was 6 µM; in [6], 0.1 µM. The same compound showed a cytotoxic concentration (CC50) in data set [7] of 14 µM.
Turning to `CCCNC(=S)NC1CCN(Cc2ccccc2)CC1`, the IC50 on Trypanothione reductase [8] is over 100 µM.
Still for that read-out and setting: next, `O=C(Nc1cccnc1)NC1CCN(Cc2ccccc2)CC1`: over 100 µM; `CCN1CCC(NC(=S)Nc2cccnc2)CC1`: over 100 µM.
In the case of `CSc1nncc(-c2cnc(SC)c3c2CCCC3)n1`, the 50% inhibitory concentration (IC50) at Trypanothione reductase [5] was over 100 µM.
Regarding `CCc1ccc2c(C)nc(NC3=NC(C)(C)CC(C)=N3)nc2c1`, the IC50 at Trypanothione reductase [5] came to 32 µM. This compound yielded a CL in the data set on Liver microsomes of 90 µL/min/mg. In data set [1], this compound had a pKa of 2. In addition, the logD in data set [2] turned out to be 3.6. Further, the solubility in data set [3] and in [4] was over 100 µM throughout.
Turning to `CCOc1ccc2c(C)nc(NC3=NC(C)(C)CC(C)=N3)nc2c1`, at Trypanothione reductase [5], the IC50 is 28 µM.
Consider `Cc1cc(C)c2nc(Nc3nc(C)c(C)c(O)n3)nc(C)c2c1`, for which the 50% inhibitory concentration (IC50) at Trypanothione reductase [5] was over 100 µM.
As for `Cc1cc(C)c2c(C)nc(Nc3nc(C)cc(C)n3)nc2c1`, the IC50 in the data set with Leishmania donovani is 32 µM; in the data set with Plasmodium falciparum, 4 µM; at Trypanothione reductase [5] it was over 100 µM; in the data set on Trypanosoma cruzi, 8 µM; in data set [6], 27 µM. This compound yielded a CC50 in data set [7] of 11 µM.
As to `Cc1ccc2nc(Nc3nc(C)cc(C)n3)nc(C)c2c1`, the half-maximal inhibitory concentration (IC50) on Trypanothione reductase [5] is over 100 µM.
Still for that read-out and setting: in the case of `Cc1cc(C)c2nc(NC(=N)N)nc(C)c2c1` it was over 100 µM.
Consider `N=c1n(CCOc2ccccc2)c2ccccc2n1CCN1CCCCC1`, for which the 50% inhibitory concentration (IC50) in the data set with Leishmania donovani was over 30 µM; in the data set on Plasmodium falciparum, 2 µM; at Trypanothione reductase [5] it was 9 µM; in the data set on Trypanosoma cruzi, 19 µM; in [6] it was 0.6 µM; in data set [10], over 100 µM. Besides, the midpoint of cytotoxicity in [9], the CC50, lay at 42 µM.
In the case of `CC1=CC(C)(C)N=C(Nc2nc(C)c3cc(C)cc(C)c3n2)N1`, the IC50 in the data set on Leishmania donovani amounted to 14 µM; with Plasmodium falciparum, 2 µM; at Trypanothione reductase [5], 17 µM; in the data set with Trypanosoma cruzi it was 6 µM; in data set [6], 1 µM. Besides, the cytotoxic concentration (CC50) in data set [7] amounted to 10 µM.
As for `COc1nncc(-c2cnnc(SC)n2)n1`, the half-inhibitory concentration (IC50) was determined as 8 µM in the data set with Leishmania donovani; 0.2 µM with Plasmodium falciparum; 27 µM on Trypanothione reductase [5]; 15 µM in the data set on Trypanosoma cruzi; 5 µM in data set [6]. For the same compound, the CC50 in data set [7] came to 30 µM.
Take `Cc1nc(NC(=N)N)nc2ccccc12`: the IC50 with Leishmania donovani is over 64 µM; with Plasmodium falciparum it was 42 µM; at Trypanothione reductase [5], over 100 µM; with Trypanosoma cruzi, 38 µM; in [6] it was 39 µM. The CC50 in data set [7] is over 64 µM.
Turning to `Nc1nc(N)nc(Nc2ccc([As]3SCC(CO)S3)cc2)n1` (configuration not stated) [MELARSOPROL], in [6], the IC50 was determined as 0.017 µM.
